Measurements: ChEMBL document CHEMBL1158563, “Identification of benzimidazole-based inhibitors of the mitogen activated kinase-5 signaling pathway” (2010)

Key:
[1] = target: T1, Dual specificity mitogen-activated protein kinase kinase 5 (Homo sapiens) (UniProt Q13163); experiment: Inhibition of EGF-induced MEK5-mediated ERK5 phosphorylation in human HEK293 cells at 10 uM treated after 30 mins EGF challenge measured after 30 mins by Western blot analysis relative to control; assay type: cell-based; parameters: scale not given: the % may be the effect or the level left
T1 sequence (whole entry): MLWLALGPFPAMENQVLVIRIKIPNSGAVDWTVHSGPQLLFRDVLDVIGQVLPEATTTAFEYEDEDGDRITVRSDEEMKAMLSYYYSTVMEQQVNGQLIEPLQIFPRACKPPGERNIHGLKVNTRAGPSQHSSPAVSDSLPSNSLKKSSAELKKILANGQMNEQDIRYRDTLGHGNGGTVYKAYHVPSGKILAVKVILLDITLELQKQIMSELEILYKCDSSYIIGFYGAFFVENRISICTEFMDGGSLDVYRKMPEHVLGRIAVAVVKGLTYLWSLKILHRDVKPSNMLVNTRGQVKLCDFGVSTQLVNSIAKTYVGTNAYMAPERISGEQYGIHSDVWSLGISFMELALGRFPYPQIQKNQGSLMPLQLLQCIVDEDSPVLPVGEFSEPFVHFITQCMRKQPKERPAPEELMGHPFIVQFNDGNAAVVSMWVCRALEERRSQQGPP
How it was run: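 HEK293 cells were grown in medium with 10% heat-inactivated FBS and 0.5% penicillin/streptomycin at 37 °C, 5% CO2. They were stimulated with 50 ng/mL EGF, then given 10 µM compound (final) 30 min later, and lysed 30 min after that in 1% Triton buffer. 60 µg protein was run on 10% SDS gels and blotted for pERK1/2 (1:1000) or pERK5 (1:500).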

MOLT-4 = experiment: Cytotoxicity against human MOLT4 cells at 10 uM assessed as cell growth relative to control; assay type: functional; details: read-out: Activity
[2] = Cytotoxicity against human […] cells at 10 uM assessed as cell growth relative to control; assay type: functional; details: read-out: Activity
SK-OV-3 = experiment: Cytotoxicity against human SKOV3 cells at 10 uM assessed as cell growth relative to control; assay type: functional; details: read-out: Activity
NCI-H226 = experiment: Cytotoxicity against human NCI-H226 cells at 10 uM assessed as cell growth relative to control; assay type: functional; details: read-out: Activity
OVCAR-4 = experiment: Cytotoxicity against human OVCAR4 cells at 10 uM assessed as cell growth relative to control; assay type: functional; details: read-out: Activity
NCI/ADR-RES = experiment: Cytotoxicity against human NCI/ADR-RES cells at 10 uM assessed as cell growth relative to control; assay type: functional; details: read-out: Activity
MDA-MB-231 = experiment: Cytotoxicity against human MDA-MB-231 cells at 10 uM assessed as cell growth relative to control; assay type: functional; details: read-out: Activity
HCT-15 = experiment: Cytotoxicity against human HCT15 cells at 10 uM assessed as cell growth relative to control; assay type: functional; details: read-out: Activity
SNB-19 = experiment: Cytotoxicity against human SNB19 cells at 10 uM assessed as cell growth relative to control; assay type: functional; details: read-out: Activity
MCF7 = experiment: Cytotoxicity against human MCF7 cells at 10 uM assessed as cell growth relative to control; assay type: functional; details: read-out: Activity
SK-MEL-5 = experiment: Cytotoxicity against human SK-MEL-5 cells at 10 uM assessed as cell growth relative to control; assay type: functional; details: read-out: Activity
SK-MEL-28 = experiment: Cytotoxicity against human SK-MEL-28 cells at 10 uM assessed as cell growth relative to control; assay type: functional; details: read-out: Activity
M14 = experiment: Cytotoxicity against human M14 cells at 10 uM assessed as cell growth relative to control; assay type: functional; details: read-out: Activity
ACHN = experiment: Cytotoxicity against human ACHN cells at 10 uM assessed as cell growth relative to control; assay type: functional; details: read-out: Activity
TK-10 = experiment: Cytotoxicity against human TK10 cells at 10 uM assessed as cell growth relative to control; assay type: functional; details: read-out: Activity
CAKI-1 = experiment: Cytotoxicity against human Caki1 cells at 10 uM assessed as cell growth relative to control; assay type: functional; details: read-out: Activity
786-0 = experiment: Cytotoxicity against human 786-0 cells at 10 uM assessed as cell growth relative to control; assay type: functional; details: read-out: Activity
SF-539 = experiment: Cytotoxicity against human SF539 cells at 10 uM assessed as cell growth relative to control; assay type: functional; details: read-out: Activity
KM12 = experiment: Cytotoxicity against human KM12 cells at 10 uM assessed as cell growth relative to control; assay type: functional; details: read-out: Activity
NCI-H23 = experiment: Cytotoxicity against human NCI-H23 cells at 10 uM assessed as cell growth relative to control; assay type: functional; details: read-out: Activity
CCRF-CEM = experiment: Cytotoxicity against human CCRF-CEM cells at 10 uM assessed as cell growth relative to control; assay type: functional; details: read-out: Activity
T47D = experiment: Cytotoxicity against human T47D cells at 10 uM assessed as cell growth relative to control; assay type: functional; details: read-out: Activity
HOP-92 = experiment: Cytotoxicity against human HOP92 cells at 10 uM assessed as cell growth relative to control; assay type: functional; details: read-out: Activity
BT-549 = experiment: Cytotoxicity against human BT549 cells at 10 uM assessed as cell growth relative to control; assay type: functional; details: read-out: Activity
[3] = Cytotoxicity against human Hs 578T cells at 10 uM assessed as cell growth relative to control; assay type: functional; details: read-out: Activity
IGROV-1 = experiment: Cytotoxicity against human IGROV1 cells at 10 uM assessed as cell growth relative to control; assay type: functional; details: read-out: Activity
U-251 = experiment: Cytotoxicity against human U251 cells at 10 uM assessed as cell growth relative to control; assay type: functional; details: read-out: Activity
NCI-H460 = experiment: Cytotoxicity against human NCI-H460 cells at 10 uM assessed as cell growth relative to control; assay type: functional; details: read-out: Activity
NCI-H322M = experiment: Cytotoxicity against human NCI-H322M cells at 10 uM assessed as cell growth relative to control; assay type: functional; details: read-out: Activity
LOX IMVI = experiment: Cytotoxicity against human LOXIMVI cells at 10 uM assessed as cell growth relative to control; assay type: functional; details: read-out: Activity
EKVX = experiment: Cytotoxicity against human EKVX cells at 10 uM assessed as cell growth relative to control; assay type: functional; details: read-out: Activity
SW-620 = experiment: Cytotoxicity against human SW620 cells at 10 uM assessed as cell growth relative to control; assay type: functional; details: read-out: Activity
HCT-116 = experiment: Cytotoxicity against human HCT116 cells at 10 uM assessed as cell growth relative to control; assay type: functional; details: read-out: Activity
HL-60(TB) = experiment: Cytotoxicity against human HL-60(TB) cells at 10 uM assessed as cell growth relative to control; assay type: functional; details: read-out: Activity
OVCAR-8 = experiment: Cytotoxicity against human OVCAR8 cells at 10 uM assessed as cell growth relative to control; assay type: functional; details: read-out: Activity
Malme-3M = experiment: Cytotoxicity against human MALME-3M cells at 10 uM assessed as cell growth relative to control; assay type: functional; details: read-out: Activity
UACC-257 = experiment: Cytotoxicity against human UACC257 cells at 10 uM assessed as cell growth relative to control; assay type: functional; details: read-out: Activity
HCC 2998 = experiment: Cytotoxicity against human HCC2998 cells at 10 uM assessed as cell growth relative to control; assay type: functional; details: read-out: Activity
HOP-62 = experiment: Cytotoxicity against human HOP62 cells at 10 uM assessed as cell growth relative to control; assay type: functional; details: read-out: Activity
SNB-75 = experiment: Cytotoxicity against human SNB75 cells at 10 uM assessed as cell growth relative to control; assay type: functional; details: read-out: Activity
A549 = experiment: Cytotoxicity against human A549 cells at 10 uM assessed as cell growth relative to control; assay type: functional; details: read-out: Activity
MDA-MB-435 = experiment: Cytotoxicity against human MDA-MB-435 cells at 10 uM assessed as cell growth relative to control; assay type: functional; details: read-out: Activity
UO-31 = experiment: Cytotoxicity against human UO31 cells at 10 uM assessed as cell growth relative to control; assay type: functional; details: read-out: Activity
K562 = experiment: Cytotoxicity against human K562 cells at 10 uM assessed as cell growth relative to control; assay type: functional; details: read-out: Activity
UACC-62 = experiment: Cytotoxicity against human UACC62 cells at 10 uM assessed as cell growth relative to control; assay type: functional; details: read-out: Activity
MDA-MB-468 = experiment: Cytotoxicity against human MDA-MB-468 cells at 10 uM assessed as cell growth relative to control; assay type: functional; details: read-out: Activity
RXF 393 = experiment: Cytotoxicity against human RXF393 cells at 10 uM assessed as cell growth relative to control; assay type: functional; details: read-out: Activity
HT-29 = experiment: Cytotoxicity against human HT-29 cells at 10 uM assessed as cell growth relative to control; assay type: functional; details: read-out: Activity
A498 = experiment: Cytotoxicity against human A498 cells at 10 uM assessed as cell growth relative to control; assay type: functional; details: read-out: Activity
COLO 205 = experiment: Cytotoxicity against human COLO205 cells at 10 uM assessed as cell growth relative to control; assay type: functional; details: read-out: Activity
DU-145 = experiment: Cytotoxicity against human DU145 cells at 10 uM assessed as cell growth relative to control; assay type: functional; details: read-out: Activity
OVCAR-5 = experiment: Cytotoxicity against human OVCAR5 cells at 10 uM assessed as cell growth relative to control; assay type: functional; details: read-out: Activity
SR = experiment: Cytotoxicity against human SR cells at 10 uM assessed as cell growth relative to control; assay type: functional; details: read-out: Activity
NCI-H522 = experiment: Cytotoxicity against human NCI-H522 cells at 10 uM assessed as cell growth relative to control; assay type: functional; details: read-out: Activity
SF-268 = experiment: Cytotoxicity against human SF268 cells at 10 uM assessed as cell growth relative to control; assay type: functional; details: read-out: Activity
SK-MEL-2 = experiment: Cytotoxicity against human SK-MEL-2 cells at 10 uM assessed as cell growth relative to control; assay type: functional; details: read-out: Activity
SF-295 = experiment: Cytotoxicity against human SF295 cells at 10 uM assessed as cell growth relative to control; assay type: functional; details: read-out: Activity
OVCAR-3 = experiment: Cytotoxicity against human OVCAR-3 cells at 10 uM assessed as cell growth relative to control; assay type: functional; details: read-out: Activity
SN12C = experiment: Cytotoxicity against human SN12C cells at 10 uM assessed as cell growth relative to control; assay type: functional; details: read-out: Activity

CCC(CO)Oc1cc(NCc2ccccc2)c2ncn(C3CCCC3)c2c1 (configuration not stated)
Activity [1]: 132%

COc1cc(NCc2ccccc2)c2ncn(C(C)C)c2c1
growth at 10 µM (MOLT-4): 78.7% | growth at 10 µM [2]: 71.5% | growth at 10 µM (SK-OV-3): 110% | growth at 10 µM (NCI-H226): 97.1% | growth at 10 µM (OVCAR-4): 80.6% | growth at 10 µM (NCI/ADR-RES): 96.5% | growth at 10 µM (MDA-MB-231): 111% | growth at 10 µM (HCT-15): 97.9% | growth at 10 µM (SNB-19): 90.7% | growth at 10 µM (MCF7): 5.8% | growth at 10 µM (SK-MEL-5): 122% | growth at 10 µM (SK-MEL-28): 125% | growth at 10 µM (M14): 109% | growth at 10 µM (ACHN): 105% | growth at 10 µM (TK-10): 136% | growth at 10 µM (CAKI-1): 97.2% | growth at 10 µM (786-0): 96.8% | growth at 10 µM (SF-539): 96.2% | growth at 10 µM (KM12): 104% | growth at 10 µM (NCI-H23): 91.1% | growth at 10 µM (CCRF-CEM): 93.9% | growth at 10 µM (T47D): 80.1% | growth at 10 µM (HOP-92): 84.5% | growth at 10 µM (BT-549): 55.6% | growth at 10 µM [3]: 174% | growth at 10 µM (IGROV-1): 92.5% | growth at 10 µM (U-251): 103% | growth at 10 µM (NCI-H460): 107% | growth at 10 µM (NCI-H322M): 115% | growth at 10 µM (LOX IMVI): 115% | growth at 10 µM (EKVX): 93.9% | growth at 10 µM (SW-620): 146% | growth at 10 µM (HCT-116): 103% | growth at 10 µM (HL-60(TB)): 50.3% | growth at 10 µM (OVCAR-8): 98.7% | growth at 10 µM (Malme-3M): 49.2% | growth at 10 µM (UACC-257): 105% | growth at 10 µM (HCC 2998): 104% | growth at 10 µM (HOP-62): 101% | growth at 10 µM (SNB-75): 92.3% | growth at 10 µM (A549): 110% | growth at 10 µM (MDA-MB-435): 122% | growth at 10 µM (UO-31): 83.2% | growth at 10 µM (K562): 64.2% | growth at 10 µM (UACC-62): 97.3% | growth at 10 µM (MDA-MB-468): 36.5% | growth at 10 µM (RXF 393): 91.2% | growth at 10 µM (HT-29): 109% | growth at 10 µM (A498): 106% | growth at 10 µM (COLO 205): 118% | growth at 10 µM (DU-145): 136% | growth at 10 µM (OVCAR-5): 97.2% | growth at 10 µM (SR): 51.7% | growth at 10 µM (NCI-H522): 87% | growth at 10 µM (SF-268): 125% | growth at 10 µM (SK-MEL-2): 91.6% | growth at 10 µM (SF-295): 138% | growth at 10 µM (OVCAR-3): 103% | growth at 10 µM (SN12C): 104%

COc1cc(NCc2ccccc2)c2ncn(Cc3ccccc3)c2c1
Activity [1]: 136%

c1ccc(CNc2cc(Cc3ccccc3)cc3c2ncn3C2CCCC2)cc1
Activity [1]: 78%
